pEC50: −log10 of the molar value. Active and inactive are the calls of the source. No cut-off for these calls is given here. Bounds are passed on as bounds.

The results in this text go back to ChEMBL document CHEMBL1153622, “Antiviral evaluation of N-amino-1,2,3-triazoles against Cantagalo virus replication in cell culture” (Eur J Med Chem, 2009).

For data set [1], the system named is Cantagalo virus. Kind of data set: Antiviral activity against Cantagalo virus in african green monkey BSC40 cells assessed inhibition of viral plaque number at 50 uM after 48 hrs post infection. The format is functional. As to conditions: BSC-40, 48 h.
Data set [2] deals with Cantagalo virus. Put plainly: Antiviral activity against Cantagalo virus in african green monkey BSC40 cells assessed inhibition of viral yield at 100 uM after 24 hrs post infection by plaque assay. The format is functional, BSC-40. More on the design: scale not given: the % may be the effect or the level left.
Data set [3] deals with Cantagalo virus. Put plainly: Antiviral activity against Cantagalo virus replication in BSC-40 cells assessed as inhibition of viral protein accumulation at 50 uM after 24 hrs post infection by Western blot. The data set is classed as functional, organism-based. Background: Immunoblotting shows a protein as a band on a membrane.
The nature of data set [4]: Cytotoxicity against african green monkey BSC40 cells assessed as non-viable cells at 50 uM for 24 hrs by neutral red assay. The format is cell-based. To be noted: chlorocebus aethiops, bsc-40, 24 h. In short, it runs like this: (§1)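 Confluent BSC-40 cells exposed to compound for 24 h at 37 °C, 0.5% DMSO control. Neutral red (50 µg/mL) added for 3 h at 37 °C, then 50% methanol with 1% acetic acid for 20 min at room temperature. OD 490 nm read; uptake proportional to viable cells.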

Data set [5] can be described thus: Cytotoxicity against african green monkey BSC40 cells assessed as non-viable cells at 100 uM for 24 hrs by neutral red assay. As to conditions: chlorocebus aethiops, bsc-40, 24 h. The data set is classed as cell-based. Put shortly: as §1
In data set [6] the test system is Cantagalo virus. Kind of data set: Antiviral activity against Cantagalo virus in african green monkey BSC40 cells assessed inhibition of viral yield at 50 uM after 24 hrs post infection by plaque assay. As to conditions: BSC-40, 24 h. The format is functional.
Data set [7] deals with Cantagalo virus. Kind of data set: Antiviral activity against Cantagalo virus in african green monkey BSC40 cells assessed as inhibition of viral protein accumulation at 100 uM after 24 hrs post infection by Western blot. The format is functional, BSC-40. More on the design: scale not given: the % may be the effect or the level left.
Data set [8] has as its system Cantagalo virus. Kind of data set: Antiviral activity against Cantagalo virus replication in african green monkey BSC40 cells assessed as inhibition of viral protein accumulation after 24 hrs post infection by Western blot. The format is functional, organism-based. To be noted: BSC-40.
A further data set deals with Vaccinia virus. Put plainly: Antiviral activity against Vaccinia virus. The format is functional, organism-based. As to conditions: Orthopoxvirus vaccinia.
The subject of another data set is Cowpox virus. Kind of data set: Antiviral activity against Cowpox virus. The data set is classed as functional, organism-based.
The nature of data set [9]: Cytotoxicity against african green monkey BSC40 cells assessed as cell viability at 50 uM for 24 hrs by neutral red assay. The data set is classed as cell-based, BSC-40. As to conditions: chlorocebus aethiops, read-out: Activity. Put shortly:
as §1

Data set [10] can be described thus: Cytotoxicity against african green monkey BSC40 cells assessed as reduction in cell viability at 100 uM for 24 hrs by neutral red assay. To be noted: chlorocebus aethiops, bsc-40, 24 h. The format is cell-based. Put shortly: as §1
For data set [11], the system named is Cantagalo virus. Put plainly: Antiviral activity against Cantagalo virus in african green monkey BSC40 cells assessed inhibition of viral plaque formation at 100 uM after 48 hrs post infection. The data set is classed as functional. As to conditions: BSC-40, 48 h.
Data set [12] can be described thus: Cytotoxicity against african green monkey BSC40 cells assessed as change in cell morphology at 100 uM for 24 hrs by neutral red assay. The format is cell-based. As to conditions: chlorocebus aethiops, bsc-40, 24 h.

With `Cc1c(C(=O)NN)nnn1Nc1ccc(Cl)cc1`, the inhibition (as a rule, how much of the control response was suppressed) at 50 µM in the data set with Cantagalo virus [1] was 3.79%.

Take `CCOC(=O)c1nnn(Nc2ccccc2)c1C`: in the data set on Cantagalo virus [1], the inhibition at 50 µM was determined as 15.2%.

Consider `Cc1c(C(=O)NN)nnn1Nc1ccc(F)cc1`, for which the inhibition at 50 µM worked out at 48.3% with Cantagalo virus [1] and 55.7% in the data set on Cantagalo virus [6]. Besides, the Activity in the data set with Cantagalo virus [2] is 80%; in data set [4] it was 10%; in data set [5], 30%; with Cantagalo virus [7], 71.2%; with Cantagalo virus [8], “Dose-dependent effect”. The outcome in the data set with Cantagalo virus [3] was Active.

`Cc1c(C(=O)NN)nnn1Nc1ccc(Br)cc1`: at 50 µM the inhibition in the data set with Cantagalo virus [1] was 8.4%.

As for `O=C(NN1C(=O)[C@@H]2[C@@H]3C=C[C@@H]([C@H]4C[C@@H]34)[C@@H]2C1=O)c1ccc(C(F)(F)F)cc1` [TECOVIRIMAT], the pEC50 in the data set with Vaccinia virus and in the data set on Cowpox virus was greater than 6.30 in each case.

As for `Nc1ccn(C[C@@H](CO)OCP(=O)(O)O)c(=O)n1` [CIDOFOVIR], the pEC50 (in general, −log10 of the EC50, conventionally taken in molar units) with Vaccinia virus is 5.00.

`CCOC(=O)c1nnn(Nc2cc(Cl)ccc2Cl)c1C`: the inhibition at 50 µM in the data set on Cantagalo virus [1] came to 47.2%; in the data set with Cantagalo virus [6], 67.5%. Besides, the viability at 24 h, 50 µM in data set [9] turned out to be 60%.

On to `CCOC(=O)c1nnn(Nc2ccc(Cl)cc2)c1C`, for which the inhibition at 50 µM in the data set on Cantagalo virus [1] is 11%.

In the data set with Cantagalo virus [1], `CCOC(=O)c1nnn(Nc2ccc(Br)cc2)c1C` came in with an inhibition at 50 µM of 34.4%. For the same compound, the Activity is on record as 52.6% in data set [10] and “Toxic” in data set [12]. This compound gave an inhibition at 100 µM in the data set on Cantagalo virus [11] of 84.6%.

Take `Cc1c(C(=O)NN)nnn1Nc1ccccc1`: testing at 50 µM with Cantagalo virus [1] gave an inhibition of 6.1%.

Consider `CCOC(=O)c1nnn(Nc2ccc(F)cc2)c1C`, for which the inhibition at 50 µM with Cantagalo virus [1] came to 9.42%.

In the data set on Cantagalo virus [1], `Cc1c(C(=O)NN)nnn1Nc1cc(Cl)ccc1Cl` showed an inhibition at 50 µM of 9.71%.
